From PubChem
An excerpt weighted towards active compounds, which were near 2.6% of everything screened.
Rce1 inhib: yeast Rce1p protease inhibitors, primary screen, biochemical, fluorescence, cell-free homogeneous; CAAX prenyl protease 2 (Saccharomyces cerevisiae (strain ATCC 204508 / S288c)), Q03530; yeast membranes, quenched prenylated peptide cleavage fluorescence; calls only; 290,000 tested, 0.27% active; AID 2563, 2010;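 active = fall in fluorescence gain of 50% or more versus controls, with final raw signal at or below 3038400; inconclusive = same 50% fall but final raw signal above 3038400; inactive = fall in fluorescence gain under 50%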
SKN-1 inh: suppressors of acrylamide-induced Pgst-4::GFP reporter in worms, primary screen, SKN-1 inhibitor project, whole organism, uHTS, GFP/RFP fluorescence ratio, strain VP596; C. elegans VP596 Pgst-4::GFP/RFP ratio, 24 h; inhibition, % at 21.8 µM; 360,000 tested, 0.49% active;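 active = interference check ratio from 0.5 to 1.5 plus GFP to RFP signal ratio inhibition reaching or exceeding a fixed threshold, cut at about 30% in these data, passing the limit was not always enough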
Rin1-Abl PPI inh: inhibitors of Rin1-Abl protein binding, primary screen, biochemical, TR-FRET | Tyrosine-protein kinase ABL1 (Homo sapiens) + Ras and Rab interactor 1 (Homo sapiens), … | inhibition, % at 7.35 µM | 360,000 tested, 0.4% active | AID 588664, 2011; in the data active = inhibition above about 5%, passing the limit was not always enough
Target sequence (P00519 whole entry, looked up): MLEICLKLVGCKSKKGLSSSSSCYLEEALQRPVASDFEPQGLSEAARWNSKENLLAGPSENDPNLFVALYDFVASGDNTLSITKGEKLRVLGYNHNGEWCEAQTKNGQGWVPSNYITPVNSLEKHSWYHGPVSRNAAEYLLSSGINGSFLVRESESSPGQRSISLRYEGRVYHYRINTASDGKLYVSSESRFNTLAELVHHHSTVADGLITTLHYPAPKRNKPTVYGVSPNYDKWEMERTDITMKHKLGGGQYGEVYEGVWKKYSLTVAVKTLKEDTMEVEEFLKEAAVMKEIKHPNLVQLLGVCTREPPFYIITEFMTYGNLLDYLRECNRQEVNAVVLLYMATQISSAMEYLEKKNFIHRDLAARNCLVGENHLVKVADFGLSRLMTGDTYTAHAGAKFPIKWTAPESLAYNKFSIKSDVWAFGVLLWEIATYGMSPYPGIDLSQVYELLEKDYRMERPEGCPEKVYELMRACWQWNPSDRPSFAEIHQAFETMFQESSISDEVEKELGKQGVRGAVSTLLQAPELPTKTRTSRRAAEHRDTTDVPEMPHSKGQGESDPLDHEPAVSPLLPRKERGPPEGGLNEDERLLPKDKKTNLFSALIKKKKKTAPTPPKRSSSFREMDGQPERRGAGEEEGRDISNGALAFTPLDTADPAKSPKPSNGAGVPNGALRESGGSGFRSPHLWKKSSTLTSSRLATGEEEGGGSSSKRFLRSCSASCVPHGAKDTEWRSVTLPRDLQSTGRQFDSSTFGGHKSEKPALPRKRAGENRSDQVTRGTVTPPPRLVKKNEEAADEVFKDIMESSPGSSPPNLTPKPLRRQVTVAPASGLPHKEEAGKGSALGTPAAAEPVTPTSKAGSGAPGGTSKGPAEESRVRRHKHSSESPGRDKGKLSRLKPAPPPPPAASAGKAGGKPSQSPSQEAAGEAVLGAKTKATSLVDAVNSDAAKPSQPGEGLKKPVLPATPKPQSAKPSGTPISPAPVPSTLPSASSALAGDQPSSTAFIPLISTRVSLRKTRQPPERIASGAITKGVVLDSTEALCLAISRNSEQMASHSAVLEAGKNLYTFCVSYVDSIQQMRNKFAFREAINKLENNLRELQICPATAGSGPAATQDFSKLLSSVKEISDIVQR
Target sequence (Q13671 whole entry, looked up): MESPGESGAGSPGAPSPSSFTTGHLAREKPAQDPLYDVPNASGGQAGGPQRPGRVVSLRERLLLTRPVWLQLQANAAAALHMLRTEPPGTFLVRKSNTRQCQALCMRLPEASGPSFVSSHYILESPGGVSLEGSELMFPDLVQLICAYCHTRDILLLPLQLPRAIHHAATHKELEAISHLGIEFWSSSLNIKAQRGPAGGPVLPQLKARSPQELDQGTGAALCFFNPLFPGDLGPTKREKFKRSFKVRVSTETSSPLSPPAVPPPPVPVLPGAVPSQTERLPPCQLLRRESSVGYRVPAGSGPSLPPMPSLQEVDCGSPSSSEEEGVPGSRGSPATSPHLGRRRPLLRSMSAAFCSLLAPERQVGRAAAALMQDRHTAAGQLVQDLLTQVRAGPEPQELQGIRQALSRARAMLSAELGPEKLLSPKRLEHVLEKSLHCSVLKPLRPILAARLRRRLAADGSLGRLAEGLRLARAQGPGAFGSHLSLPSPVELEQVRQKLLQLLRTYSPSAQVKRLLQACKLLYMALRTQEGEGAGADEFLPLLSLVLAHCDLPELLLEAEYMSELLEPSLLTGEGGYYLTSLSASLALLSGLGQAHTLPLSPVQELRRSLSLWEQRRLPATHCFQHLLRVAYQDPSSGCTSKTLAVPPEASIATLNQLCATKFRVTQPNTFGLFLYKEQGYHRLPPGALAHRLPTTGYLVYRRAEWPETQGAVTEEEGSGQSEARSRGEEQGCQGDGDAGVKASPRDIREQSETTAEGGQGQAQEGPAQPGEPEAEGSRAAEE
Myeloid diff MLP: induction of myeloid progenitor differentiation, primary screen, cell-based, flow cytometry, MLPCN library | ER-HoxA9 myeloid progenitors, lysozyme-GFP differentiation | calls only at 10 µM | 360,000 tested, 1% active | AID 624256, 2012;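 active = normalized GFP-positive differentiation at or above the plate's own cutoff, the solvent-only control mean plus 3 SD; inconclusive = no clear call, values can overlap the other calls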;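 note: cells exposed to compound for four days before flow analysis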
T cell modulator: modulators of CD8 T cell-vesicle binding, primary screen, mouse 2C CD8+ T cells, flow cytometry; 2C CD8+ T cell-vesicle binding; active compounds read low; response (vesicle binding), % at 7 µM; 330,000 tested, 0.068% active;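 active = response, share of CD8 T cells binding vesicles, and their 90th percentile fluorescence all below set limits, cut at about 80% in these data, passing the limit was not always enough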;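 note: values below 100% mean blocked vesicle binding to the CD8+ T cells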
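Material: murine 2C transgenic CD8+ T lymphocytes / Also added: QL9-peptide-loaded Drosophila micro-vesicles bearing Ld, ICAM-1 and B7-1 / Schedule: binding step 1.5 h, 37 °C, antibody labelling 20 min, ice / Signal: flow cytometry, PE anti-B7-1 (FL2) versus Alexa647 anti-CD8 (FL8), PFA-fixed / Evaluation: percent CD8+ FL2 mean versus row control / Benchmarks: naked versus QL9-loaded vesicles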
GRK2 inh: compounds blocking aptamer binding on GRK2 – biochemical, human GRK2, bead flow cytometry, HTS, primary screen | Beta-adrenergic receptor kinase 1 (Homo sapiens), P25098 | FAM-aptamer displacement from GRK2 | inhibition of aptamer binding, % at 10 µM | 330,000 tested, 0.59% active;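 active = inhibition of aptamer binding above 40%, roughly 3 SD of noise, on plates passing a quality check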;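 note: median bead fluorescence of bound FAM aptamer so fluorescent compounds give negative values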
Rin1 Abl conf: Rin1-Abl binding inhibitor retest, confirmation, biochemical, TR-FRET; shares compounds with Rin1-Abl PPI inh; purified proteins; inhibition, % at 7.35 µM; 1,300 tested, 49% active; AID 602124, 2011; in the data active = inhibition above about 6.5%
GFP quench-1: GFP fluorescence inhibitors and quenchers, artefact control for Rin1-Abl interaction inhibitor project, biochemical; shares compounds with Rin1-Abl PPI inh; inhibitors/quenchers counterscreen; inhibition, % at 6.75 µM; 1,300 tested, 8.5% active; in the data active = inhibition above about 6.5%;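 note: ABL1-eGFP fusion protein alone without its partner RIN1-SBP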
GFP quench DR: GFP fluorescence inhibitors and quenchers, dose response, artefact control for Rin1-Abl interaction inhibitor project, biochemical. shares compounds with Rin1-Abl PPI inh. GFP fluorescence interference/quenching counterscreen. IC50, µM. 230 tested, under 10 active;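 note: ABL1-eGFP fusion protein alone without its RIN1 binding partner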
GFP quench-2: GFP fluorescence inhibitors and quenchers, late-stage follow-up, artefact control for Rin1-Abl interaction inhibitor project, biochemical, dose response. shares compounds with Rin1-Abl PPI inh. GFP fluorescence quenching counterscreen. IC50, µM. 25 tested, under 10 active
Large screens that a line does not name were inactive (follow-up assays come after a bar, where shown). Unless noted, the rule behind the calls is not given here.

COc1ccccc1CNc1nc(NCCN2CCNC2=O)c2sccc2n1	Rin1-Abl PPI inh 11.9 (no result: Rce1 inhib, T cell modulator, GRK2 inh) | Rin1 Abl conf 6.9 | GFP quench-1 inactive
CCOC(=O)Cn1cnc2c(nnn2-c2cccc(Cl)c2)c1=O	none
CN(Cc1ccccc1)C(=O)c1ccc(NC(=O)Cc2ccc(NC(=O)C3CCN(C(=O)C4CCCC4)CC3)cc2)cc1	Rin1-Abl PPI inh 13.8 (no result: Rce1 inhib, T cell modulator, GRK2 inh) | Rin1 Abl conf 18.9 | GFP quench-1 inactive | GFP quench DR inactive
CN(CC(=O)Nc1ccc(Cl)c(Cl)c1)C(=O)/C=C/c1ccc(F)cc1	Rin1-Abl PPI inh 9.5 | Rin1 Abl conf inactive | GFP quench-1 inactive
CC(C)c1cc(Cn2c3ccccc3c(=O)n2C(C)CBr)on1 (centres undefined)	none (no result: Rce1 inhib, T cell modulator, GRK2 inh)
Cc1ccnc2nc(C(=O)Nc3nc(-c4ccccn4)cs3)nn12	none
CC(=O)c1ccc(NC(=O)C2(S(=O)(=O)c3ccccc3)CC2)cc1	Rin1-Abl PPI inh 10.4 | Rin1 Abl conf inactive | GFP quench-1 inactive
O=C1CCCc2cc3c(ccc4ccccc43)cc21	none (no result: Rce1 inhib, T cell modulator, GRK2 inh)
O=C(Nc1cc(N2CCOCC2)ncn1)NC1(C(F)(F)F)Oc2ccccc2O1	Rin1-Abl PPI inh 9.8 | Rin1 Abl conf inactive | GFP quench-1 inactive
CCC(CC)NC(=O)COc1ccc(OC)cc1C=O	none
CC(=O)Nc1ccc(C(=O)N/N=C/c2ccc(F)cc2)cc1	Rin1-Abl PPI inh 10 | Rin1 Abl conf inactive | GFP quench-1 inactive
O=C1CCCC(O)=C1N=Nc1ccc2c(c1)OCO2	none
Cc1ccc(CC(=O)N2CCC(c3nc4c(nnn4Cc4ccccc4)c(=O)[nH]3)CC2)cc1	Rin1-Abl PPI inh 8.8 | Rin1 Abl conf 7.1 | GFP quench-1 inactive
O=C(Nc1nc(-c2cc(Cl)sc2Cl)cs1)c1ccc(Br)s1	Rin1-Abl PPI inh 6.0 | Rin1 Abl conf inactive | GFP quench-1 inactive
CN(C)CCNC(=O)c1cccc(S(=O)(=O)Nc2ccc(F)cc2)c1	Rin1-Abl PPI inh 9.2 | Rin1 Abl conf inactive | GFP quench-1 inactive
CN(CC(=O)Nc1ccccc1Br)C(=O)CNC(=O)c1ccc(Oc2ccccc2)cc1	Rin1-Abl PPI inh 7.6, Myeloid diff MLP active | Rin1 Abl conf inactive | GFP quench-1 inactive
O=C(NCC1CCCO1)c1ccccc1-c1nc(-c2ccccc2F)no1 (centres undefined)	none
CCCCNC(=O)C1(C)CCN1C(=O)c1ccncc1 (centres undefined)	none (no result: Rce1 inhib, T cell modulator, GRK2 inh)
Cc1c(NC(=O)c2ccc(NS(=O)(=O)c3ccc(F)c(F)c3)cc2)c(=O)n(-c2ccccc2)n1C	none (no result: Rce1 inhib)
CN(CCc1ccccc1)C(=O)c1ccc(NC(=O)Cc2ccc(NC(=O)C3CCN(C(=O)C4CCC4)CC3)cc2)cc1	Rin1-Abl PPI inh 26.5 (no result: Rce1 inhib, T cell modulator, GRK2 inh) | Rin1 Abl conf 25.8 | GFP quench-1 inactive | GFP quench DR inactive
Cc1ccc(OCCNc2cc(N3CCN(CCO)CC3)ccc2[N+](=O)[O-])cc1C	none
CC(C)(CNC(=O)c1cc([N+](=O)[O-])ccc1N1CCC(Cc2ccccc2)CC1)N1CCOCC1	none (no result: Rce1 inhib)
O=c1c(O)c(-c2ccc(O)c(O)c2)oc2cc(O)cc(O)c12	Rin1-Abl PPI inh 23.9 | Rin1 Abl conf 15.9 | GFP quench-1 inactive
CCCCOc1ccc(C(C)NC(=O)CCS(=O)(=O)Cc2ccc(C)cc2)cc1 (centres undefined)	Rin1-Abl PPI inh 4.4 | Rin1 Abl conf inactive | GFP quench-1 inactive
Oc1cc2c(cc1O)C1c3ccc(O)c(O)c3OCC1(O)C2 (centres undefined)	Rin1-Abl PPI inh 31 (no result: Rce1 inhib) | Rin1 Abl conf 31 | GFP quench-1 20
COc1cc(/C=N/NC(=O)CSc2ccccn2)ccc1OC(C)C	Rin1-Abl PPI inh 16.5 (no result: Rce1 inhib) | Rin1 Abl conf 25.5 | GFP quench-1 inactive | GFP quench DR inactive
CCOC(=O)c1c(C)[nH]c(C)c1S(=O)(=O)NCCc1ccc(SC)cc1	none
Cc1cc(C)nc(N(C#N)Cc2ccc([N+](=O)[O-])cc2)n1	none
Cc1noc(C)c1NC(=O)NC(c1ccccc1)c1ccccc1	Rin1-Abl PPI inh 6.3 | Rin1 Abl conf inactive | GFP quench-1 inactive
O=C(O)c1ccc(CSc2nnc(-c3cccnc3)n2-c2ccc(Br)cc2)cc1	Rin1-Abl PPI inh 21 | Rin1 Abl conf 33 | GFP quench-1 inactive | GFP quench DR inactive
O=C(c1ccccc1)N1CCN(c2nc3ccc([N+](=O)[O-])cc3s2)CC1	none
COc1ccc(CC(=O)OCC(=O)NC(=O)Nc2ccccc2F)cc1	Rin1-Abl PPI inh 8.9 (no result: Rce1 inhib) | Rin1 Abl conf inactive | GFP quench-1 inactive
COc1cc2ccccc2nn1	none
CCOC(=O)N1CCC(Nc2ncnc3c2cnn3-c2ccccc2)CC1	Rin1-Abl PPI inh 9.9 | Rin1 Abl conf inactive | GFP quench-1 inactive
O=C(CSCc1ccc(F)cc1)N1CCN(c2ccc(F)cc2)CC1	none
COc1ccc(CC(=O)NNC2=Nc3cccc4cccc2c34)cc1OC	none
COc1cccc2c3cccc(OC)c3c3[nH]cnc3c12	Rin1-Abl PPI inh 33.2, Myeloid diff MLP inconclusive (no result: Rce1 inhib, T cell modulator, GRK2 inh) | Rin1 Abl conf 28.5 | GFP quench-1 inactive | GFP quench DR inactive
CCN(CC(=O)Nc1ccc(OC)cc1)C(=O)COc1cccc2c1OC(C)(C)C2	none
O=C(NN1C(=O)/C(=C/c2ccc(O)c(O)c2)SC1=S)c1ccccc1	Rin1-Abl PPI inh 7.5 | Rin1 Abl conf 6.6 | GFP quench-1 12
COc1ccc(C(=O)NNC(=O)CSc2nnc(C)n2CC2CCCO2)cc1 (centres undefined)	none
N#Cc1ccccc1Sc1ccccc1C(=O)NCC(c1ccco1)N1CCCC1 (centres undefined)	Rin1-Abl PPI inh 49 | Rin1 Abl conf 62 | GFP quench-1 inactive | GFP quench DR inactive | GFP quench-2 inactive
O=C(CCN1C(=O)[C@@H]2Cc3ccccc3CN2C1=O)NCc1ccc(Cl)cc1	Rin1-Abl PPI inh 29 | Rin1 Abl conf inactive | GFP quench-1 inactive
COc1ccc([C@H]2/C=C\CN(C(=O)c3ccccc3)[C@@H](C)C(=O)N2Cc2ccc(F)cc2)cc1	none
CN(C)c1ccc(-c2ccnc3c2CC(C)(C(=O)NCc2ccncc2)O3)cc1 (centres undefined)	none (no result: Rce1 inhib, T cell modulator, GRK2 inh)
